The target in experiment [1] is Aldo-keto reductase family 1 member B1 (Rattus norvegicus, UniProt P07943). In words: Inhibition of rat lens ALR2. The format is tissue-based, Lens of camera-type eye. The method, boiled down: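 Partially purified rat lens enzyme (water homogenate, supernatant after 40% ammonium sulfate). NADPH consumption read at 340 nm with D,L-glyceraldehyde as substrate at 30 °C. Compounds dissolved in 10% aqueous NaHCO3 and tested at five concentrations. IC50 from least-squares fit of the linear part of the log dose–response curve; triplicate.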

Experiment [2] can be described thus: Inhibition of rat kidney ALR1. The method, boiled down:
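Enzyme partially purified from Fischer-344 rat kidney by ammonium sulfate fractionation (40/50/75%) and DEAE treatment, with no detectable ALR2 activity. NADPH consumption followed at 340 nm with D-glucuronate substrate at 37 °C. Compounds in 10% aqueous NaHCO3, five concentrations. IC50 from least-squares fit of the linear part of the log dose–response; triplicate.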

The species entered for another experiment is Rattus norvegicus. In words: Selectivity index, ratio of IC50 for rat kidney ALR1 to IC50 for rat lens ALR2. The following applies: Lens of camera-type eye. The experiment is classed as tissue-based. The method, boiled down: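 Ratio of IC50 values: rat kidney enzyme assayed with D-glucuronate at 37 °C, rat lens enzyme with D,L-glyceraldehyde at 30 °C. Both read as NADPH consumption at 340 nm, five compound concentrations, IC50 from the linear part of the log dose–response curve, triplicate.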

The nature of experiment [3]: Antioxidant activity assessed as inhibition of AAPH-induced lipid peroxidation of DOPC liposomes. The experiment is classed as functional. The method, boiled down: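 Unilamellar DOPC liposomes, 0.8 mM final, in 20 mM phosphate buffer pH 7.4, incubated with compound at 10–300 µM and AAPH (10 mM final) at 50 °C for 80 min. Lipids extracted with CHCl3/MeOH 2:1 containing 0.05% BHT. Hydroperoxides read by the thiocyanate method at 500 nm against a cumene hydroperoxide calibration. IC50 from the linear part of the semilog inhibition plot; triplicate.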

The nature of experiment [4]: Inhibition of glucose-induced sorbitol accumulation in rat lens at 100 uM (Rbv = 643.5+/-133 nmol/g). The experiment is classed as functional, Lens of camera-type eye.

These results are taken from ChEMBL document CHEMBL1671807, “Structure-activity relations on [1-(3,5-difluoro-4-hydroxyphenyl)-1H-pyrrol-3-yl]phenylmethanone. The effect of methoxy substitution on aldose reductase inhibitory activity and selectivity” (Bioorg Med Chem, 2011).

Structures are written as SMILES. pIC50: −log10 of the molar value. Some results are limits rather than exact numbers.

Take `O=C(c1ccccc1)c1ccn(-c2ccc(F)c(O)c2F)c1`: the pIC50 in experiment [1] is 5.90; in experiment [2], 5.79. Also, the Ratio IC50 in the experiment listed under Rattus norvegicus was 1.3.

`O=C(c1ccccc1)c1cccn1-c1cc(F)c(O)c(F)c1`: the figures for the pIC50 in experiment [1] and in experiment [2] were 5.97 and 5.34, respectively. In the experiment listed under Rattus norvegicus, the Ratio IC50 stood at 4.3.

As for `COc1ccc(C(=O)c2ccn(-c3cc(F)c(O)c(F)c3)c2)cc1`, the negative-log IC50 (pIC50) is 4.60 in experiment [1] and less than 4.00 in experiment [2]. Besides, the Ratio IC50 in the experiment filed under Rattus norvegicus was more than 4.

As for `COc1cccc(C(=O)c2cccn2-c2cc(F)c(O)c(F)c2)c1`, the figures for the pIC50 in experiment [1] and in experiment [2] were 5.93 and 4.63, respectively. In addition, the Ratio IC50 in the experiment filed under Rattus norvegicus came out at 19.9.

For the compound `COc1cccc(C(=O)c2ccn(-c3cc(F)c(O)c(F)c3)c2)c1`, the pIC50 in experiment [1] is 5.00; in experiment [2], 4.29. For the same compound, the Ratio IC50 in the experiment listed under Rattus norvegicus is 5.2.

`O=C(c1ccccc1)c1ccn(-c2cc(F)c(O)c(F)c2)c1` had a pIC50 in experiment [2] of 4.87. Also, the Ratio IC50 in the experiment listed under Rattus norvegicus came out at 33.8.

Take `COc1ccc(C(=O)c2cccn2-c2cc(F)c(O)c(F)c2)cc1`: the pIC50 in experiment [1] was 6.41; in experiment [2], 4.56; in experiment [3], 4.45. In addition, the Ratio IC50 in the experiment listed under Rattus norvegicus worked out at 71.6. For the same compound, the Activity in experiment [4] was 203.5 nmol/g.

The term pIC50 denotes −log10 of the IC50, conventionally taken in molar units.
